# Reference: ChEMBL document CHEMBL5252569, “Synthesis and biological evaluation of new β-D-N4-hydroxycytidine analogs against SARS-CoV-2, influenza viruses and DENV-2” (Bioorg Med Chem Lett, 2023)
# Tests used:
# Vero = assay: (§1) Cytotoxicity against African green monkey Vero cells assessed as reduction in cell viability incubated for 24 hrs by MTT assay; type: toxicity, cell-based; settings: chlorocebus sabaeus, vero, 24 h
# Method in brief: (§2)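 Viability of non-infected or infected cells (Vero CCL-81 or MDCK CCL-34) measured by MTT; CC50 calculated by nonlinear regression.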
# SARS-CoV-2 [1] = assay: Antiviral activity against SARS-CoV-2 (hCoV-19/Korea/KCDC-06/2020) infected in African green monkey Vero cells preincubated with cells for 24 hrs followed by viral infection and measured after 24 hrs by DAPI-staining based fluorescence assay; type: functional, organism-based; settings: Severe acute respiratory syndrome coronavirus 2, hCoV-19/Korea/KCDC-06/2020, Vero
# Influenza A virus [2] = assay: Antiviral activity against Influenza A virus A/Puerto Rico/8/34 (H1N1) infected in MDCK cells assessed as reduction in virus-induced cytopathic effect pre-infected with cells for 1 hrs followed by compound addition and measured after 3 days by fluorescein diacetate-based cell viability assay; type: functional, organism-based
# MDCK = assay: (§3) Cytotoxicity against MDCK cells assessed as reduction in cell viability measured for 48 hrs by MTT assay; type: toxicity, cell-based, Canis lupus familiaris; settings: dog, mdck, 48 h; method in brief: as §2
# Influenza A virus [3] = assay: Antiviral activity against Influenza A virus A/Hong Kong/8/68 (H3N2) infected in MDCK cells assessed as reduction in virus-induced cytopathic effect pre-infected with cells for 1 hrs followed by compound addition and measured after 3 days by fluorescein diacetate-based cell viability assay; type: functional, organism-based
# Influenza B virus [4] = assay: Antiviral activity against Influenza B virus B/Lee/40 infected in MDCK cells assessed as reduction in virus-induced cytopathic effect pre-infected with cells for 1 hrs followed by compound addition and measured after 3 days by fluorescein diacetate-based cell viability assay; type: functional, organism-based; settings: B/Lee/40, MDCK
# dengue virus type 2 [5] = assay: Antiviral activity against Dengue virus 2 infected in hamster BHK-21 cells incubated for 48 hrs by renilla luciferase based assay; type: functional, organism-based; settings: BHK-21, 48 h
# Method in brief: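 DENV-2 replicon-bearing BHK-21 cells (DENV2-BHK); replication read out with a Renilla luciferase assay system; EC50 calculated by nonlinear regression.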
# [6] = (§4) Cytotoxicity against hamster BHK-21 cells incubated for 4 days by MTS assay; type: toxicity, cell-based, Mesocricetus auratus; settings: BHK-21 cells, time 4 day
# BHK-21 = assay: as §4; type: toxicity, cell-based, Mesocricetus auratus; settings: bhk-21, 96 h, time 4 day
# SARS-CoV-2 [7] = assay: Potency index, ratio of beta-D-N4-hydroxycytidine EC50 to test compound EC50 for antiviral activity against antiviral activity against SARS-CoV-2 (hCoV-19/Korea/KCDC-06/2020) infected in African green monkey Vero cells preincubated with cells for 24 hrs followed by viral infection and measured after 24 hrs by DAPI-staining based fluorescence assay; type: functional, Severe acute respiratory syndrome coronavirus 2; settings: time 48 hrs
# SARS-CoV-2 [8] = assay: Potency index, ratio of MK-4482 EC50 to test compound EC50 for antiviral activity against antiviral activity against SARS-CoV-2 (hCoV-19/Korea/KCDC-06/2020) infected in African green monkey Vero cells preincubated with cells for 24 hrs followed by viral infection and measured after 24 hrs by DAPI-staining based fluorescence assay; type: functional, Severe acute respiratory syndrome coronavirus 2; settings: time 48 hrs
# Influenza B virus [9] = assay: Potency index, ratio of MK-4482 EC50 to test compound EC50 for antiviral activity against Influenza B virus B/Lee/40 infected in MDCK cells assessed as reduction in virus-induced cytopathic effect pre-infected with cells for 1 hrs followed by compound addition and measured after 3 days by fluorescein diacetate-based cell viability assay; type: functional; settings: time 3 day
# dengue virus type 2 [10] = assay: Potency index, ratio of MK-4482 EC50 to test compound EC50 for antiviral activity against Dengue virus 2 infected in hamster BHK-21 cells incubated for 48 hrs by renilla luciferase based assay; type: functional
# SARS-CoV-2 [11] = assay: Potency index, ratio of remdesivir EC50 to test compound EC50 for antiviral activity against SARS-CoV-2 (hCoV-19/Korea/KCDC-06/2020) infected in African green monkey Vero cells preincubated with cells for 24 hrs followed by viral infection and measured after 24 hrs by DAPI-staining based fluorescence assay; type: functional, Severe acute respiratory syndrome coronavirus 2; settings: time 48 hrs
# Influenza A virus [12] = assay: Potency index, ratio of ribavirin EC50 to test compound EC50 for antiviral activity against Influenza A virus A/Puerto Rico/8/34 (H1N1) infected in MDCK cells assessed as reduction in virus-induced cytopathic effect pre-infected with cells for 1 hrs followed by compound addition and measured after 3 days by fluorescein diacetate-based cell viability assay; type: functional; settings: time 3 day
# Influenza A virus [13] = assay: Potency index, ratio of ribavirin EC50 to test compound EC50 for antiviral activity against Influenza A virus A/Hong Kong/8/68 (H3N2) infected in MDCK cells assessed as reduction in virus-induced cytopathic effect pre-infected with cells for 1 hrs followed by compound addition and measured after 3 days by fluorescein diacetate-based cell viability assay; type: functional; settings: time 3 day
# Influenza B virus [14] = assay: Potency index, ratio of ribavirin EC50 to test compound EC50 for antiviral activity against Influenza B virus B/Lee/40 infected in MDCK cells assessed as reduction in virus-induced cytopathic effect pre-infected with cells for 1 hrs followed by compound addition and measured after 3 days by fluorescein diacetate-based cell viability assay; type: functional; settings: time 3 day
# dengue virus type 2 [15] = assay: Potency index, ratio of […] for antiviral activity against Dengue virus 2 infected in hamster BHK-21 cells incubated for 48 hrs by renilla luciferase based assay; type: functional
# Influenza B virus [16] = assay: Potency index, ratio of T-705 EC50 to test compound EC50 for antiviral activity against Influenza B virus B/Lee/40 infected in MDCK cells assessed as reduction in virus-induced cytopathic effect pre-infected with cells for 1 hrs followed by compound addition and measured after 3 days by fluorescein diacetate-based cell viability assay; type: functional; settings: time 3 day
# [17] = as §1; type: toxicity, cell-based; settings: chlorocebus sabaeus, Vero cells; method in brief: as §2
# [18] = as §3; type: toxicity, cell-based, Canis lupus familiaris; settings: dog, MDCK cells; method in brief: as §2
compound,measurement,setting,value
CCOC(=O)[C@H](C)Nc1ccn([C@@H]2O[C@H](CO)[C@@H](O)[C@H]2O)c(=O)n1,CC50,Vero,> 100 µM
same,EC50,SARS-CoV-2 [1],> 100 µM
same,EC50,Influenza A virus [2],> 100 µM
same,CC50,MDCK,> 100 µM
same,EC50,Influenza A virus [3],> 100 µM
same,EC50,Influenza B virus [4],> 100 µM
same,EC50,dengue virus type 2 [5],100 µM
same,CC50 at 96 h,[6],100 µM
CCOC(=O)[C@H](Cc1ccccc1)Nc1ccn([C@@H]2O[C@H](CO)[C@@H](O)[C@H]2O)c(=O)n1,CC50,Vero,> 100 µM
same,EC50,SARS-CoV-2 [1],> 100 µM
same,EC50,Influenza A virus [2],> 100 µM
same,CC50,MDCK,> 100 µM
same,EC50,Influenza A virus [3],> 100 µM
same,EC50,Influenza B virus [4],> 100 µM
same,EC50,dengue virus type 2 [5],100 µM
same,CC50 at 96 h,[6],100 µM
NC12CC3CC(CC(C3)C1)C2 [AMANTADINE],EC50,Influenza A virus [2],> 100 µM
same,EC50,Influenza A virus [3],6.4 µM
same,EC50,Influenza B virus [4],> 100 µM
NNc1ccn([C@@H]2O[C@H](CO)[C@@H](O)[C@H]2O)c(=O)n1,CC50,Vero,> 100 µM
same,EC50,SARS-CoV-2 [1],> 100 µM
same,EC50,Influenza A virus [2],> 100 µM
same,CC50,MDCK,> 100 µM
same,EC50,Influenza A virus [3],> 100 µM
same,EC50,Influenza B virus [4],> 100 µM
same,EC50,dengue virus type 2 [5],100 µM
same,CC50 at 96 h,[6],100 µM
CC(C)C(=O)ONc1ccn([C@@H]2O[C@H](CO)[C@@H](O)[C@H]2O)c(=O)n1,EC50,SARS-CoV-2 [1],3.5 µM
same,EC50,Influenza A virus [2],5.8 µM
same,EC50,Influenza A virus [3],7.3 µM
same,EC50,Influenza B virus [4],3.4 µM
same,EC50,dengue virus type 2 [5],3.95 µM
same,CC50,BHK-21,10.8 µM
same,Ratio EC50,SARS-CoV-2 [7],>4.7
same,Ratio EC50,SARS-CoV-2 [8],3.4
same,Ratio EC50,Influenza B virus [9],7
same,Ratio EC50,dengue virus type 2 [10],5.9
same,Ratio EC50,SARS-CoV-2 [11],3
same,Ratio EC50,Influenza A virus [12],6
same,Ratio EC50,Influenza A virus [13],5
same,Ratio EC50,Influenza B virus [14],10
same,Ratio EC50,dengue virus type 2 [15],3
same,Ratio EC50,Influenza B virus [16],2
CCC(CC)COC(=O)[C@H](C)N[P@](=O)(OC[C@H]1O[C@@](C#N)(c2ccc3c(N)ncnn23)[C@H](O)[C@@H]1O)Oc1ccccc1,CC50 at 24 h,[17],> 100 µM
NC(=O)c1nc(F)cnc1O,EC50,Influenza A virus [2],3.2 µM
same,EC50,Influenza A virus [3],8.5 µM
same,EC50,Influenza B virus [4],7.6 µM
NC(=O)c1ncn([C@@H]2O[C@H](CO)[C@@H](O)[C@H]2O)n1 [RIBAVIRIN],CC50 at 48 h,[18],> 100 µM
same,EC50,Influenza B virus [4],33.3 µM
same,EC50,dengue virus type 2 [5],1.16 µM
same,CC50,BHK-21,5.46 µM
CC(C)(C)OC(=O)NNc1ccn([C@@H]2O[C@H](CO)[C@@H](O)[C@H]2O)c(=O)n1,CC50,Vero,> 100 µM
same,EC50,SARS-CoV-2 [1],> 100 µM
same,EC50,Influenza A virus [2],> 100 µM
same,CC50,MDCK,> 100 µM
same,EC50,Influenza A virus [3],> 100 µM
same,EC50,Influenza B virus [4],> 100 µM
same,EC50,dengue virus type 2 [5],100 µM
same,CC50 at 96 h,[6],100 µM
CC(C)C(=O)OC[C@H]1O[C@@H](n2ccc(NO)nc2=O)[C@H](O)[C@@H]1O [MOLNUPIRAVIR],EC50,SARS-CoV-2 [1],11.8 µM
same,EC50,Influenza A virus [2],6.6 µM
same,EC50,Influenza A virus [3],6 µM
same,EC50,Influenza B virus [4],23.8 µM
same,EC50,dengue virus type 2 [5],23.4 µM
same,CC50,BHK-21,42.2 µM
O=c1nc(NCCO)ccn1[C@@H]1O[C@H](CO)[C@@H](O)[C@H]1O,CC50 at 24 h,[17],> 100 µM
same,EC50,SARS-CoV-2 [1],> 100 µM
same,EC50,Influenza A virus [2],> 100 µM
same,CC50 at 48 h,[18],> 100 µM
same,EC50,Influenza A virus [3],> 100 µM
same,EC50,Influenza B virus [4],> 100 µM
same,EC50,dengue virus type 2 [5],100 µM
same,CC50 at 96 h,[6],100 µM
CCOC(=O)CNc1ccn([C@@H]2O[C@H](CO)[C@@H](O)[C@H]2O)c(=O)n1,CC50,Vero,> 100 µM
same,EC50,SARS-CoV-2 [1],> 100 µM
same,EC50,Influenza A virus [2],> 100 µM
same,CC50,MDCK,> 100 µM
same,EC50,Influenza A virus [3],> 100 µM
same,EC50,Influenza B virus [4],> 100 µM
same,EC50,dengue virus type 2 [5],100 µM
same,CC50 at 96 h,[6],100 µM
CCOC(=O)[C@H](CC(C)C)Nc1ccn([C@@H]2O[C@H](CO)[C@@H](O)[C@H]2O)c(=O)n1,CC50,Vero,> 100 µM
same,EC50,SARS-CoV-2 [1],> 100 µM
same,EC50,Influenza A virus [2],> 100 µM
same,CC50,MDCK,> 100 µM
same,EC50,Influenza A virus [3],> 100 µM
same,EC50,Influenza B virus [4],> 100 µM
same,EC50,dengue virus type 2 [5],100 µM
same,CC50 at 96 h,[6],100 µM
O=c1nc(NO)ccn1[C@@H]1O[C@H](CO)[C@@H](O)[C@H]1O [N-HYDROXYCYTIDINE],CC50,Vero,16.5 µM
same,EC50,SARS-CoV-2 [1],> 16.5 µM
same,EC50,Influenza A virus [2],1.7 µM
same,CC50,MDCK,> 100 µM
same,EC50,Influenza A virus [3],2.3 µM
same,EC50,Influenza B virus [4],< 1.2 µM
same,EC50,dengue virus type 2 [5],2.84 µM
same,CC50,BHK-21,5.75 µM
